The structures appear in SMILES notation. pIC50: −log10 of the molar value. Calls of active or inactive are those of the source. The calls are words filed in the database; no cut-off is given here.

For test [1], the target named is T1, Proteasome Macropain subunit MB1 (Homo sapiens, UniProt P28074).
T1 sequence (P28074 whole entry): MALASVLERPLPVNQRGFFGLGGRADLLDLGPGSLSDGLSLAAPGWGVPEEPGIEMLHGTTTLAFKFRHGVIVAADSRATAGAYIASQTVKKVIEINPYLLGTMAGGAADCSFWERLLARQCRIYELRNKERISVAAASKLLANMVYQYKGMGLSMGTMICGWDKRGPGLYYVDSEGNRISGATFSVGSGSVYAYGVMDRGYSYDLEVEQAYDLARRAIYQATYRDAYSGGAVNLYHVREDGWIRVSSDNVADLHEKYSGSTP
The experiment in a line: Inhibition of chymotrypsin-like activity 20S proteasome beta subunit 5 of human MCF7 cells using fluorogenic substrate Suc-LLVY-AMC after 1 hr by fluorescence analysis. It counts as cell-based. In a few lines: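 For IC50, intact MCF-7 cells treated 12 h with compounds, then lysed (sucrose/HEPES/MgCl2/EDTA, 1 mM DTT); extracts in Tris pH 7.8/MgOAc/MgCl2/KCl/DTT mix with substrate 1 h at 37 °C; AMC fluorescence ex 360/em 460 nm, normalized to BCA total protein; DMSO solvent and MG-132 positive controls.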

In test [2] the test system is MCF7. Nature of the test: Increase in K48-linked polyubiquitinated protein expression in human MCF7 cells at IC50 after 12 hrs by Western blot analysis. The class given is functional, cell-based.
The subject of test [3] is MCF7. Nature of the test: Antiproliferative activity against human MCF7 cells assessed as cell viability after 48 hrs MTT assay. The class given is functional, cell-based. The following applies: MCF7, 48 h. In a few lines: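 MTT:medium (1:9) added 4 h at 37°C, formazan dissolved in DMSO, absorbance 570 nm. DMSO solvent control; triplicate; IC50 = concentration inhibiting 50% of viability.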

The target of test [4] is T2, Proteasome Macropain subunit MB1 (Homo sapiens) (UniProt P28074).
T2 sequence (whole entry): T1 sequence (P28074 whole entry)
The experiment in a line: Inhibition of chymotrypsin-like activity 20S proteasome beta subunit 5 of human MCF7 cells using fluorogenic substrate Suc-LLVY-AMC at 10 uM after 1 hr by fluorescence analysis relative to control. The class given is cell-based. The gist of the method:
(§1)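 Screen at 10 µM: MCF-7 lysates (sucrose/HEPES/MgCl2/EDTA buffer, 1 mM DTT) preincubated 10 min in 225 mM Tris pH 7.8, 7.5 mM MgOAc, 7.5 mM MgCl2, 45 mM KCl, 1 mM DTT; compound 1 h at 37 °C, then substrate 1 h at 37 °C; AMC release ex 360/em 460 nm versus DMSO; MG-132 positive control.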

For test [5], the system named is MCF7. The experiment in a line: Effect on 20S proteasome beta subunit 5 expression in human MCF7 cells at IC50 after 12 hrs by Western blot analysis. The class given is functional, cell-based.
The target in test [6] is Proteasome Macropain subunit (Homo sapiens) (UniProt P49721). The experiment in a line: Inhibition of trypsin-like activity 20S proteasome beta subunit 2 of human MCF7 cells using fluorogenic substrate Boc-LRR-AMC at 10 uM after 1 hr by fluorescence analysis relative to control. The class given is cell-based. In a few lines:
as §1

Test [7] addresses T3, Proteasome component C5 (Homo sapiens) (UniProt P20618).
T3 sequence (whole entry): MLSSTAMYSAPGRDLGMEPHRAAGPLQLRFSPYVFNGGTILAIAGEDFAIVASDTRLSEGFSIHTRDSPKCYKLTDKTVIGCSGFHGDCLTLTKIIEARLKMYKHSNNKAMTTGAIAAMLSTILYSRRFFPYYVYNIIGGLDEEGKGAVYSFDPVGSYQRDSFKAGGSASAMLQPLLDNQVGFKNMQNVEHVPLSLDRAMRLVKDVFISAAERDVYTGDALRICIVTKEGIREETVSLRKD
The experiment in a line: Inhibition of caspase-like activity 20S proteasome beta subunit 1 of human MCF7 cells using fluorogenic substrate Z-LLE-AMC at 10 uM after 1 hr by fluorescence analysis relative to control. It counts as cell-based. In a few lines:
as §1

Proteasome Macropain subunit (Homo sapiens), sequence (P49721 whole entry): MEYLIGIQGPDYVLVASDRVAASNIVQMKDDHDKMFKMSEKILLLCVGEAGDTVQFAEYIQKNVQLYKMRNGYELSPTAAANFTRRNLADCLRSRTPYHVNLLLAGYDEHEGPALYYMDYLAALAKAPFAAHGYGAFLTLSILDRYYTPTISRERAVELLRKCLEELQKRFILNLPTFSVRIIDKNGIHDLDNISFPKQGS

Regarding `O=C1C(Cl)=C(Nc2ccc(S(=O)(=O)Nc3ccccn3)cc2)C(=O)c2ccccc21`, the values for the negative-log IC50 (pIC50) in test [1] and in test [3] were 4.90 and 5.71, respectively. Moreover, in test [2], the result was Active. The inhibition in test [4] came to 36.8%; in test [6], 29.6%; in test [7], 18.8%. In addition, the result in test [5] was inactive.
Turning to `O=C(Nc1ccc([N+](=O)[O-])cc1)c1ccc(NC2=C(Cl)C(=O)c3ccccc3C2=O)cc1`, the pIC50 in test [1] was 4.48; in test [3] it was 4.79. Besides, the inhibition turned out to be 35.3% in test [4], 30.5% in test [6] and 22.8% in test [7].
As for `O=C1C(Cl)=C(Nc2ccc(S(=O)(=O)Nc3ccc(Cl)cn3)cc2)C(=O)c2ccccc21`, the figures for the pIC50 in test [1] and in test [3] were 5.00 and 5.35, respectively. The result in test [2] was Active. Also, the inhibition in test [4] is 42.3%; in test [6] it was 35%; in test [7], 28.9%. In test [5], the result was inactive.
As to `Cc1cc(NC(=O)c2ccc(NC3=C(Cl)C(=O)c4ccccc4C3=O)cc2)no1`, the pIC50 in test [3] was 4.99. Moreover, the inhibition was 18.9% in test [4], 6.55% in test [6] and 8.36% in test [7].
For the molecule `CCc1ccccc1NS(=O)(=O)c1ccc(NC2=C(Cl)C(=O)c3ccccc3C2=O)cc1`, the pIC50 in test [3] is 5.61. In addition, the inhibition in test [4] came out at 17.4%; in test [6], 21.1%; in test [7], 13.9%.
As to `O=C1C(Cl)=C(Nc2ccc(S(=O)(=O)Nc3cccc4ccccc34)cc2)C(=O)c2ccccc21`, the pIC50 in test [3] was 5.48. Also, the inhibition in test [4] was 18.4%; in test [6], 21.2%; in test [7], 15.4%.

For the origin of these results see ChEMBL document CHEMBL4706614, “Design, synthesis and biological evaluation of novel naphthoquinone-4-aminobenzensulfonamide/carboxamide derivatives as proteasome inhibitors” (Eur J Med Chem, 2021).
